Sampled rows, rich in hits. Any-hit rate of the full collection: about 4.6%.
FAS TE block = FAS thioesterase domain inhibitors, primary screen, biochemical, fluorescence intensity, uHTS | 360,000 compounds, 0.67% hits | Fatty acid synthase (Homo sapiens), P49327 | AID 602261, 2012 | inhibition, % at 15 µM | recombinant FAS-TE, OMFH fluorogenic substrate, fluorescence endpoint;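 active means compounds whose normalised, plate-corrected inhibition of enzyme fluorescence in the single-dose primary screen is 50% or more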;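 further: 0% = DMSO with enzyme and 100% = substrate without enzyme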
UCH37 inh = inhibitors of human UCH37 deubiquitinase, primary screen, biochemical, Ub-AMC cleavage, fluorescence; purified proteasome/UCH37; inhibition, % (test concentration not listed); 330,000 compounds, 0.33% hits; AID 588478, 2011;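 active means mean inhibition over replicate wells above about 20%, limit read from the data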;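 further: 0% = compound-free wells with enzyme and 100% = wells lacking proteasome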
Target sequence (Q9Y5K5 whole entry, looked up): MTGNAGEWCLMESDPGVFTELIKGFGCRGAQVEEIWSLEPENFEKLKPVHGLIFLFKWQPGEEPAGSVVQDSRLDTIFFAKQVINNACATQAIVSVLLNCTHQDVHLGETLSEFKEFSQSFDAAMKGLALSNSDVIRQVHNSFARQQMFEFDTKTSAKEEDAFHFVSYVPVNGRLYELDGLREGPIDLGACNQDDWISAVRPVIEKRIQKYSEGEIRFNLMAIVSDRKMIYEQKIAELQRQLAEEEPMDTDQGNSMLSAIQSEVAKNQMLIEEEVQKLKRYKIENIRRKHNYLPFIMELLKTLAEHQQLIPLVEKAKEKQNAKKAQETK
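Reagent: Ub-AMC substrate; assay system: Proteasome-associated human UCH37 deubiquitinase; controls: no-proteasome and no-compound wells; read-out: % inhibition of Ub-AMC cleavage fluorescence; timing: 30 min preincubation with enzyme, 25 min cleavage at room temperature; signal: AMC fluorescence from Ub-AMC cleavage, excitation 355 nm, emission 460 nm; buffer or medium: Tris-HCl pH 7.4 plus ovalbumin, ATP-MgCl2, DTT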
HDAC3 inh = HDAC3 deacetylase inhibitors, primary screen, biochemical, fluorescence, cell-free homogeneous. inhibition, % at 8.3 µM. AID 2718, 2010. recombinant HDAC3, fluorogenic peptide/trypsin coupled. 320,000 compounds, 0.15% hits; in the data active means inhibition above about 26%, passing the limit was not always enough; inconclusive means no clear call, values can overlap the other calls
Rtt109 Vps75 = inhibitors of C. albicans Rtt109/Vps75 HAT, primary screen, biochemical, ThioGlo CoA-SH fluorescence, plate reader; Histone acetyltransferase RTT109 (Candida albicans (strain SC5314 / ATCC MYA-2876)), …; purified Rtt109/Vps75, 4 h; inhibition, % at 34.9 µM; 330,000 compounds, 0.16% hits; AID 540336, 2011;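 active means inhibition of at least 50% in every replicate; inconclusive means best replicate reaches 50% inhibition but some replicates fall short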
ALR H2O2 inh = inhibitors of human ALR sulfhydryl oxidase, primary screen, biochemical, H2O2 detection, HRP-luminol luminescence, single point; FAD-linked sulfhydryl oxidase ALR (Homo sapiens), P55789; purified ALR, DTT oxidation; inhibition, % (concentration not given with the values); 290,000 compounds, 3.8% hits;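 active means mean replicate inhibition above about 79%, with every replicate also reaching it, limit read from the data; inconclusive means only one of the two criteria met; inactive means mean below limit and not every replicate reaching it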
M18AAP inhibitor = PfM18AAP inhibitors, malaria aminopeptidase, primary screen, biochemical, QFRET, recombinant enzyme; inhibition, % at 7.35 µM; AID 1822, 2009; H-Glu-NHMec fluorogenic cleavage; 290,000 compounds, 1.2% hits; M18 aspartyl aminopeptidase (Plasmodium falciparum 3D7);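 active means inhibition above the campaign mean inhibition over all tested compounds plus 3 SD, cut at about 28% in these data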;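 further: 0% = plate median of test compound wells and 100% = 2 mM ZnCl2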
* hit, by the source's call; ? = inconclusive; / = not tested or not shown; ! = not active in a repeat.

SMILES	FAS TE block	UCH37 inh	HDAC3 inh	Rtt109 Vps75	ALR H2O2 inh	M18AAP inhibitor
CC1Cc2ccccc2N1C(=O)c1ccc(N2CCCC2)c([N+](=O)[O-])c1 (centres undefined)	34	2	-13	57*	-7	3
COc1cc(C=NNC(=O)Cc2csc(C)n2)ccc1OCC(C)C	/	0	/	/	/	/
Cc1ccc(C(=O)ON=C2CC3CCC2(C)[C@@]3(C)CBr)cc1 (some centres undefined)	/	2	/	/	/	/
COc1cccc(-c2nc(CS(=O)(=O)CC(=O)NCc3ccc(Cl)cc3)c(C)o2)c1	0	-3	-2	-6	-9	0
CC(=NNC(=O)C(=O)NN=C(C)c1cccc(O)c1)c1cccc(O)c1	/	3	/	/	/	/
O=C1C(Cl)=C(N2CCCCC2)C(=O)C(Cl)=C1c1cnc(N2CCCCC2)s1	78*	-26	/	35	/	21
CCOc1ccc(NC(=O)CSc2nnc(Cc3csc(C)n3)o2)cc1	-9	/	1	-1	-3	-8
Cc1ccc(NC(=O)COC(=O)c2ccc(NC(=O)CC#N)cc2)cc1S(=O)(=O)N1CCOCC1	1	3	0	-2	99*	/
Nc1nc(SCC(=O)Nc2ccc([N+](=O)[O-])cc2)n[nH]1	-20	4	4	-9	97*	0
CC1CCN(S(=O)(=O)c2ccc(C(=O)Nc3nnc(-c4ccco4)o3)cc2)CC1	1	7	4	18	9	-6
Cn1cc(Br)c(C(=O)NN=Cc2cccc(OC3CSC3)c2)n1	/	1	/	/	/	/
CCc1ccc(S(=O)(=O)/N=C2/C=C(Sc3ncn[nH]3)C(=O)c3ccccc32)cc1	29	/	10	?	-57	47*
CCCCCCCCCC(=O)NN=C(C)c1cccnc1	/	6	/	/	/	/
O=C(CSc1nc(-c2ccc(Cl)cc2)[nH]c(=O)n1)Nc1cccc(Cl)c1	44	3	1	23	99*	9
CC(=O)Nc1cccc(NC(=O)CSc2ncc(C(=O)Nc3ccccc3)c(=O)n2C)c1	10	-147	4	30	/	/
C=CCn1c(N)cc(=O)nc1SCC(=O)Nc1ccccc1	-9	1	-3	3	/	-5
CCOC(=O)c1c(NC(=O)C2CC(Cl)=CCC2C(=O)O)sc2c1CCCCC2 (centres undefined)	12	-1	3	32	98*	12
Cc1cccc(NC(=O)COc2ccc(Br)cc2C=NO)c1	/	4	/	/	/	/
CC(=NNC(=O)c1cccc(S(=O)(=O)N2CCOCC2)c1)c1ccco1	/	7	/	/	/	/
CN(C)c1ccc(CN(C(=O)c2ccccc2Br)C2CCS(=O)(=O)C2)cc1 (centres undefined)	0	0	-4	-1	96*	9
CCOC(=O)CN(C(=O)CSc1nnc(CNc2ccc(C)cc2C)o1)c1ccccc1	6	3	0	-7	96*	0
O=C(CSc1nnc(-c2ccc(Cl)cc2)n1-c1ccccc1)NN=Cc1ccccc1C(=O)O	/	1	/	/	/	/
COCc1cc(C)nc(SCC[N+](C)(C)CC(=O)c2ccc(Br)cc2)c1C#N	38	10	0	3	-40	7
O=C(Nc1cccc(-c2ccc(N3CCCCC3)nn2)c1)C(F)(F)F	7	0	-2	-34	92*	5
COCCNC(=O)c1cc2c3ccccc3n(C)c2s1	-6	-27	7	-10	99*	-3
Cc1ccc(C(=O)Nc2nc3ccccc3c(=O)s2)cc1	-4	6	-1	7	2	31*
CC1Cc2cc(S(=O)(=O)N3CCN(C)CC3)ccc2N1C(=O)C1CC1 (centres undefined)	-6	5	-2	24	-4	-2
c1ccc2c(Nc3ccc4c(c3)OCCO4)c3c(nc2c1)CCCC3	2	7	8	2	90*	4
O=C(Nc1ccccc1Cl)c1cc(S(=O)(=O)N2CCCCC2)ccc1N1CCOCC1	22	-1	-3	60*	-9	-6
CC(CC(=O)NC1CCCCC1)=NNC(=O)COc1ccc(C)cc1Br	/	-1	/	/	/	/

High-throughput results from PubChem BioAssay.
